Reference: ChEMBL document CHEMBL1137922, “Synthesis and activity of novel analogs of hemiasterlin as inhibitors of tubulin polymerization: modification of the A segment” (Bioorg Med Chem Lett, 2004)
Active and inactive are the calls of the source. No cut-off for these calls is given here.

Legend:
KB [1] = experiment: Concentration required to kill human epidermoid KBV1 cell lines containing very high levels of P-glycoprotein after 3 days of continuous exposure; format: functional, cell-based; details: 72 h
Summary of the method: (§1)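 KB-3-1, KB85 and KBV1 cells were plated at densities set to reach 60–90% confluence at analysis. Compounds were serially diluted in medium as 2× stocks and added in duplicate. After 3 days of incubation, cell survival was read by SRB assay and reported as IC50.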

Bos taurus [2] = species: Bos taurus; experiment: Percent inhibition of bovine microtubule-assisted protein (MAP) rich tubulin polymerisation at concentration of 0.3 uM; (result for 2); format: functional
Summary of the method: (§2)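 Bovine MAP-rich tubulin (final 1.5 mg/mL) was prepared in cold PEM buffer (80 mM NaPIPES pH 6.9, 1 mM MgCl2, 1 mM EGTA) with 1 mM GTP and spun at 12,000g for 10 min at 4 C. It was added to duplicate compound wells (final 0.3 µM); controls held 0.3% DMSO. A340 was read every minute for 60 min at 24 C.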

KB 3-1 = experiment: Concentration required to kill human epidermoid KB-3-1 cell lines containing very low levels of P-glycoprotein after 3 days of continuous exposure; format: functional, cell-based; details: KB 3-1, 72 h; summary of the method: as §1
Bos taurus [3] = species: Bos taurus; experiment: Percent inhibition of bovine microtubule-assisted protein (MAP) rich tubulin polymerisation at concentration of 0.3 uM; format: functional; summary of the method: as §2
KB85 (Homo sapiens) = experiment: Concentration required to kill human epidermoid KB85 cell lines containing moderate levels of P-glycoprotein after 3 days of continuous exposure; details: KB85, 72 h
Mus musculus [4] = experiment: Minimum effective dose against Lox melanoma human xenograft models in athymic mice; format: functional
Summary of the method: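 Lox melanoma cells (1.5–7 × 10^6) were injected sc into athymic mice. At 80–100 mg tumour mass, animals were randomised into groups of 5 or 10 and dosed iv in saline. Tumour length and width were measured weekly, with mass = (L·W²)/2. Relative tumour growth and %T/C were calculated.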

Mus musculus [5] = experiment: Minimum tolerated dose against Lox melanoma human xenograft models in athymic mice; format: functional
KB [6] = experiment: Concentration required to kill 50% of human epidermoid KBV1 cell lines containing very high levels of P-glycoprotein after 3 days of continuous exposure; format: functional, cell-based; details: 72 h; summary of the method: as §1
Mus musculus [7] = species: Mus musculus; experiment: Effect at 1.6 mpk against DLD1 cell line expressing P-glycoprotein transporter in athymic mice; Active; format: functional, organism-based; details: DLD-1
Mus musculus [8] = species: Mus musculus; experiment: Effect at 1.6 mpk against MX1W cell line expressing P-glycoprotein transporter in athymic mice; Active; format: functional, organism-based
Mus musculus [9] = species: Mus musculus; experiment: Effect at 1.6 mpk against HCT-15 cell line expressing P-glycoprotein transporter in athymic mice; Active; format: functional, organism-based
Mus musculus [10] = species: Mus musculus; experiment: Effect at 4 mpk against DLD1 cell line expressing P-glycoprotein transporter in athymic mice; Active; format: functional, organism-based; details: DLD-1
Mus musculus [11] = species: Mus musculus; experiment: Effect at 3 mpk against MX1W cell line expressing P-glycoprotein transporter in athymic mice; Active; format: functional, organism-based
Mus musculus [12] = species: Mus musculus; experiment: Effect at 3 mpk against HCT-15 cell line expressing P-glycoprotein transporter in athymic mice; inactive; format: functional, organism-based

SMILES	IC50 (KB [1]) [nM]	Inhibition (Bos taurus [2]) [%]	IC50 (KB 3-1) [nM]	Inhibition (Bos taurus [3]) [%]	IC50 (KB85 (Homo sapiens)) [nM]	MED (Mus musculus [4]) [mpk]	MTD (Mus musculus [5]) [mpk]	IC50 (KB [6]) [nM]	Effect (Mus musculus [7])	Effect (Mus musculus [8])	Effect (Mus musculus [9])	Effect (Mus musculus [10])	Effect (Mus musculus [11])	Effect (Mus musculus [12])
CCOC(=O)/C(C)=C/[C@H](C(C)C)N(C)C(=O)[C@@H](NC(=O)[C@H](NC)C(C)(C)c1cccc(C)c1)C(C)(C)C	3000	94	263	26	1700	–	–	–	–	–	–	–	–	–
CN[C@H](C(=O)N[C@H](C(=O)N(C)[C@H](/C=C(\C)C(=O)O)C(C)C)C(C)(C)C)C(C)(C)c1ccsc1	724	96	2.1	88	6.6	–	–	–	–	–	–	–	–	–
CN[C@H](C(=O)N[C@H](C(=O)N(C)[C@H](/C=C(\C)C(=O)O)C(C)C)C(C)(C)C)C(C)(C)c1ccc(C)c(C)c1	–	88	0.4	88	1.13	0.2	>1	39	–	–	–	–	–	–
CN[C@H](C(=O)N[C@H](C(=O)N(C)[C@H](/C=C(\C)C(=O)O)C(C)C)C(C)(C)C)C(C)(C)c1ccc(Cl)cc1	53	96	0.56	95	1.7	–	–	–	–	–	–	–	–	–
C=Cc1cccc(C(C)(C)[C@H](NC)C(=O)N[C@H](C(=O)N(C)[C@H](/C=C(\C)C(=O)O)C(C)C)C(C)(C)C)c1	130	90	0.86	88	2	–	–	–	–	–	–	–	–	–
CN[C@H](C(=O)N[C@H](C(=O)N(C)[C@H](/C=C(\C)C(=O)O)C(C)C)C(C)(C)C)C(C)(C)c1ccccc1 [TALTOBULIN]	81	–	1	91	2.4	–	–	–	Active	Active	Active	–	–	–
CN[C@H](C(=O)N[C@H](C(=O)N(C)[C@H](/C=C(\C)C(=O)O)C(C)C)C(C)(C)C)C(C)(C)c1cccc(Br)c1	148	84	1.8	90	4.1	1	4	–	–	–	–	Active	–	–
CN[C@H](C(=O)N[C@H](C(=O)N(C)[C@H](/C=C(\C)C(=O)O)C(C)C)C(C)(C)C)C(C)(C)c1ccc(C)cc1	55	94	1.5	95	2.6	–	–	–	–	–	–	–	–	–
CN[C@H](C(=O)N[C@H](C(=O)N(C)[C@H](/C=C(\C)C(=O)O)C(C)C)C(C)(C)C)C(C)(C)c1cc(F)cc(F)c1	457	84	6.2	90	16.2	–	–	–	–	–	–	–	–	–
CN[C@H](C(=O)N[C@H](C(=O)N(C)[C@H](/C=C(\C)C(=O)O)C(C)C)C(C)(C)C)C(C)(C)c1cccc(C(F)(F)F)c1	42.7	96	0.65	98	1.7	1	>5	–	–	–	–	–	–	–
CN[C@H](C(=O)N[C@H](C(=O)N(C)[C@H](/C=C(\C)C(=O)O)C(C)C)C(C)(C)C)C(C)(C)c1cccs1	162	88	2	92	3.9	1	>5	–	–	–	–	–	–	–
CN[C@H](C(=O)N[C@H](C(=O)N(C)[C@H](/C=C(\C)C(=O)O)C(C)C)C(C)(C)C)C(C)(C)c1cccc(Cl)c1	91	88	1.14	91	3.2	0.3	3	–	–	–	–	–	Active	inactive
